Measured values: ChEMBL document CHEMBL1933007, “Novel brain penetrant benzofuropiperidine 5-HT₆ receptor antagonists” (Bioorg Med Chem Lett, 2012)
One block for each compound: values may come before it. Calls of active or inactive are those of the source. The calls are words filed in the database; no cut-off is given here.

Key:
[1] = molecular target: T1, 5-hydroxytryptamine receptor 6 (Homo sapiens, UniProt P50406); assay: Displacement of [3H]LSD from full length human 5HT6 receptor
Method in brief: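 Radioligand binding with [³H]LSD on membranes from cells expressing full-length human 5-HT6R.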

[2] = Dissociation constant, pKa of the compound; format: physicochemical
Method in brief: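 pKa is a calculated value, not a measured one.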

[3] = molecular target: T2, Alpha-2B adrenergic receptor (Homo sapiens) (UniProt P18089); details: 10 uM
T2 sequence (whole entry): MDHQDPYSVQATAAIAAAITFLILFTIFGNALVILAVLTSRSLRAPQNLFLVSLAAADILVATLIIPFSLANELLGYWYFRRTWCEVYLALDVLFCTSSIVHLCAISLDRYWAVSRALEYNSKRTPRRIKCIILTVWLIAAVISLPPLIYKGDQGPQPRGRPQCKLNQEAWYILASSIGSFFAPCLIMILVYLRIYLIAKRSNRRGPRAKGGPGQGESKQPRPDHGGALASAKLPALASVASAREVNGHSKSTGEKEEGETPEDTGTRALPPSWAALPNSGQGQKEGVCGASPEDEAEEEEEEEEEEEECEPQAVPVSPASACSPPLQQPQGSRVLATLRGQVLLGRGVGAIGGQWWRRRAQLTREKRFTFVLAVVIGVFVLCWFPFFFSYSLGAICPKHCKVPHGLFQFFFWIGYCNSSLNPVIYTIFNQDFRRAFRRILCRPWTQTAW

[4] = molecular target: T3, 5-hydroxytryptamine receptor 2B (Homo sapiens, UniProt P41595); details: 10 uM
[5] = molecular target: D(2) dopamine receptor (Homo sapiens) (UniProt P14416); details: 1 uM
[6] = molecular target: 5-hydroxytryptamine receptor 2A (Homo sapiens) (UniProt P28223); details: 10 uM
[7] = molecular target: T4, Alpha-2A adrenergic receptor (Homo sapiens) (UniProt P08913); details: 10 uM
T4 sequence (whole entry): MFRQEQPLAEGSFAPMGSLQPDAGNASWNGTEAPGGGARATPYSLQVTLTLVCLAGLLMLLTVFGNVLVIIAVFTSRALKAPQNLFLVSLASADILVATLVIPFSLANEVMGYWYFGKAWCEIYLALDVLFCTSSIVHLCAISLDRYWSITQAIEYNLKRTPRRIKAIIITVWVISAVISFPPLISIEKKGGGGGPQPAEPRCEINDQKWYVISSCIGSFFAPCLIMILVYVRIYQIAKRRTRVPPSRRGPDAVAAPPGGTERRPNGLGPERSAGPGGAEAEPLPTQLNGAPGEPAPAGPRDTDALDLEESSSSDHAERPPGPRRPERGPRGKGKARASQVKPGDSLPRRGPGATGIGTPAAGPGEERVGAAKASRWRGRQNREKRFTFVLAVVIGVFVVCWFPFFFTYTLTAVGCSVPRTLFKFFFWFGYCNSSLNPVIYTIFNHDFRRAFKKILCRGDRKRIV

[8] = molecular target: D(3) dopamine receptor (Homo sapiens) (UniProt P35462); details: 10 uM
Rattus norvegicus [9] = assay: Increase of short-term memory in rat social recognition model at 0.1 to 3 mg/kg, ip; format: functional, organism-based
[10] = molecular target: Voltage-gated inwardly rectifying potassium channel KCNH2 (Homo sapiens, UniProt Q12809); assay: Inhibition of human ERG by patch express assay
[11] = molecular target: 5-hydroxytryptamine receptor 6 (Rattus norvegicus, UniProt P31388); assay: Displacement of [3H]LSD from full length rat 5HT6 receptor
Method in brief: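 Radioligand binding with [³H]LSD on membranes from cells expressing full-length rat 5-HT6R.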

[12] = molecular target: T1, 5-hydroxytryptamine receptor 6; assay: Antagonist activity at human recombinant 5-HT6 receptor expressed human astrocytoma cells assessed as inhibition of 5-HT-induced cAMP accumulation after 10 mins preincubation by HTRF assay
[13] = Plasma clearance in rat at 1 mg/kg, iv; format: ADME, organism-based; set-up: dose 1 mg/kg, route intravenous
[14] = Oral bioavailability in rat at 5 mg/kg; format: ADME, organism-based; details: in vivo
[15] = Half life in human liver microsomes; format: ADME, Microsome
[16] = Ratio of drug level in brain to plasma in rat at 5 mg/kg, ip; format: ADME, organism-based; set-up: dose 5 mg/kg, route intraperitoneal; details: read-out: BPR
Method in brief: (§1)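 Rats dosed intraperitoneally at 5 mg/kg. Brain concentration measured at 1 h and expressed as a brain-to-plasma ratio.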

[17] = Half life in rat at 1 mg/kg, iv; format: ADME, organism-based; set-up: dose 1 mg/kg, route intravenous; details: in vivo
[18] = Volume of distribution in rat at 1 mg/kg, iv; format: ADME, organism-based; set-up: dose 1 mg/kg, route intravenous; details: in vivo
[19] = Half life in rat liver microsomes; format: ADME, Microsome
[20] = Half life in dog liver microsomes; format: ADME, Canis lupus familiaris, Microsome
Rattus norvegicus [21] = assay: AUC in rat at 5 mg/kg, po after 6 hrs; format: ADME, organism-based, Plasma; set-up: time < 6 hr, dose 5 mg/kg, route oral; details: in vivo
[22] = Cmax in rat at 5 mg/kg, po; format: ADME, organism-based; set-up: dose 5 mg/kg, route oral; details: in vivo
Brain = assay: Drug uptake in rat brain at 5 mg/kg, ip after 1 hr; format: ADME, organism-based; set-up: dose 5 mg/kg, route intraperitoneal; details: in vivo; method in brief: as §1
L-type calcium channel = L-type calcium channel (Rattus norvegicus, UniProt P22002+P27732+Q02485); assay: Inhibition of rat L-type calcium channel at 10 uM
Cytochrome P450 2D6 = Cytochrome P450 2D6 (Homo sapiens, UniProt P10635); assay: Inhibition of CYP2D6; format: ADME
Cytochrome P450 3A4 = Cytochrome P450 3A4 (Homo sapiens, UniProt P08684); assay: Inhibition of CYP3A4; format: ADME
Cytochrome P450 2C19 = Cytochrome P450 2C19 (Homo sapiens, UniProt P33261); assay: Inhibition of CYP2C19; format: ADME
[23] = molecular target: T3, 5-hydroxytryptamine receptor 2B; assay: Antagonist activity at 5HT2B receptor; format: functional
Cytochrome P450 2C9 = Cytochrome P450 2C9 (Homo sapiens, UniProt P11712); assay: Inhibition of CYP2C9; format: ADME
Cytochrome P450 1A2 = molecular target: T5, Cytochrome P450 1A2 (Homo sapiens, UniProt P05177); assay: Inhibition of CYP1A2; format: ADME
T5 sequence (P05177 whole entry): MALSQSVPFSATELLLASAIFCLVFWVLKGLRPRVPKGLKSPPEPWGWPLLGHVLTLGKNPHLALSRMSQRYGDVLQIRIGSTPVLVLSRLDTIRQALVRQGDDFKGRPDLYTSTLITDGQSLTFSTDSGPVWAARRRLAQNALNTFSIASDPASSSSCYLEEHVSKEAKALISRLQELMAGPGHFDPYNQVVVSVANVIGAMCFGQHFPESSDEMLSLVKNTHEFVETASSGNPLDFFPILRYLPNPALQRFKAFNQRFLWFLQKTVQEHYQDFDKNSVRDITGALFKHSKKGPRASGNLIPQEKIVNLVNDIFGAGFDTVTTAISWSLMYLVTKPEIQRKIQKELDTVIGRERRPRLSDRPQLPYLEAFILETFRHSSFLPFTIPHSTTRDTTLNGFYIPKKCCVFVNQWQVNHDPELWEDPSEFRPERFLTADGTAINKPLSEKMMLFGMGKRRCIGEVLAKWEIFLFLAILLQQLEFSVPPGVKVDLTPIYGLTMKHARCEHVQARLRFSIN

Sequence of Voltage-gated inwardly rectifying potassium channel KCNH2 (Q12809 whole entry): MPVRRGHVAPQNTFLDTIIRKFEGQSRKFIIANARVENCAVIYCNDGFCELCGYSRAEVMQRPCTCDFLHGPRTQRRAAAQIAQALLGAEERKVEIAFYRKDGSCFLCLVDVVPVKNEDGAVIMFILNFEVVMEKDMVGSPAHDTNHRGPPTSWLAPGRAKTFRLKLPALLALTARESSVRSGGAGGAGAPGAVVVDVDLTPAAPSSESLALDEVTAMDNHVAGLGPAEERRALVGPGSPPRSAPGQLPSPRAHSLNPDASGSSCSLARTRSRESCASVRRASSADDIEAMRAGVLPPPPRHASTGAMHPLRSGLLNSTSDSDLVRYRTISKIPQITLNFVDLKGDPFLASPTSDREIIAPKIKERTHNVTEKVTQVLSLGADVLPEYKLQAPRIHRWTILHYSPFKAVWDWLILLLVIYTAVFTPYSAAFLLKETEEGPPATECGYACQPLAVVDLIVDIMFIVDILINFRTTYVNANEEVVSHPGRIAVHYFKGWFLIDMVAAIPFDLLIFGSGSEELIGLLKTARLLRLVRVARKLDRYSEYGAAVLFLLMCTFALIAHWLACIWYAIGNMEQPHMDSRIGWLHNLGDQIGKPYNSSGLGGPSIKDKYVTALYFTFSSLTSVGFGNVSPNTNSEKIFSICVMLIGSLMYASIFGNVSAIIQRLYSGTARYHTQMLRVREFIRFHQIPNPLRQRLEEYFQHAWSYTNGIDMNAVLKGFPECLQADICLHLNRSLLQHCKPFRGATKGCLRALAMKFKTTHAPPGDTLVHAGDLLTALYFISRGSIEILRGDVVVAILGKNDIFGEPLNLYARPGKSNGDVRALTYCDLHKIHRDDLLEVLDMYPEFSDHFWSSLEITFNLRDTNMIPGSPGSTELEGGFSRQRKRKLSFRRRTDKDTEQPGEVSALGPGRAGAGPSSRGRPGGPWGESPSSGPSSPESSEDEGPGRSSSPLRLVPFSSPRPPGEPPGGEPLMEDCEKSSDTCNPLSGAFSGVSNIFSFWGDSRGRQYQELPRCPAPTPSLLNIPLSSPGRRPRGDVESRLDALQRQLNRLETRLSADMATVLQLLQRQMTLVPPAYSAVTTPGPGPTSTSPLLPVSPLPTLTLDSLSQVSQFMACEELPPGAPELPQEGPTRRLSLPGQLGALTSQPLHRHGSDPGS
Sequence of 5-hydroxytryptamine receptor 6 (Rattus norvegicus, UniProt P31388) (P31388 whole entry): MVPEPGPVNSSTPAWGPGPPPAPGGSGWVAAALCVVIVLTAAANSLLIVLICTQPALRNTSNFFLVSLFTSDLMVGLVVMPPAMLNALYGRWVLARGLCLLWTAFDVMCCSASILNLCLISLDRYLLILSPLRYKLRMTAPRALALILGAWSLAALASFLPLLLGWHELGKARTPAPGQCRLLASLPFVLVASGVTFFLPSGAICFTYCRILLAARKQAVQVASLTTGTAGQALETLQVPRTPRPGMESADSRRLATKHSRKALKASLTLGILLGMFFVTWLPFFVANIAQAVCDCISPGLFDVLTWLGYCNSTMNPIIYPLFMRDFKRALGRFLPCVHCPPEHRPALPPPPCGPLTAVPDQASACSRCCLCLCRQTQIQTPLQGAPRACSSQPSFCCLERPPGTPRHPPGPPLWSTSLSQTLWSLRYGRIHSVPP
T1 sequence (P50406 whole entry): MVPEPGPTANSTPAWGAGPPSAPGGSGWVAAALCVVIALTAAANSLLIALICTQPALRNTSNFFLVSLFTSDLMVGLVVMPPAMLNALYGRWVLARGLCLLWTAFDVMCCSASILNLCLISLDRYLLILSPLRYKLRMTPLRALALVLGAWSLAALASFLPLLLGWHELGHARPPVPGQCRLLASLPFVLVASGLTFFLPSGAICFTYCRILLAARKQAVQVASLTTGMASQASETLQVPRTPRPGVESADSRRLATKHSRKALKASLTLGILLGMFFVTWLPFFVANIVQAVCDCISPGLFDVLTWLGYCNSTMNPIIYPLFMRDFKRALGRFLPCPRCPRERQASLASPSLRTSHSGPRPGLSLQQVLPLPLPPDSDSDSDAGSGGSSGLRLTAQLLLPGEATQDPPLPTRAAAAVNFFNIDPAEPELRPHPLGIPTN
T3 sequence (P41595 whole entry): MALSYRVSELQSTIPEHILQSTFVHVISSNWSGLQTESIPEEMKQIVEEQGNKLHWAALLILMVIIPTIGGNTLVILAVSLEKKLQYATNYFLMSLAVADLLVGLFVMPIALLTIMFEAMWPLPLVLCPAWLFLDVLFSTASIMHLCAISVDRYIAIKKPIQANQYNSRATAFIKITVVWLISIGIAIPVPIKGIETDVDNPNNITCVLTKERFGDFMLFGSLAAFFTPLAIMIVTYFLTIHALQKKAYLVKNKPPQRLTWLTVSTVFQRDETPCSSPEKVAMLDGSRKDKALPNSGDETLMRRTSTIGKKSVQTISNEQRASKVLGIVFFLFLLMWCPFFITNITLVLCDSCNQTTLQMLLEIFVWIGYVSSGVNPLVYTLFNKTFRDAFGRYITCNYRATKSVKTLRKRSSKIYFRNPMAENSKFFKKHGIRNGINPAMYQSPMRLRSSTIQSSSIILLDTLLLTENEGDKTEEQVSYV
Sequence of Cytochrome P450 3A4 (P08684 whole entry): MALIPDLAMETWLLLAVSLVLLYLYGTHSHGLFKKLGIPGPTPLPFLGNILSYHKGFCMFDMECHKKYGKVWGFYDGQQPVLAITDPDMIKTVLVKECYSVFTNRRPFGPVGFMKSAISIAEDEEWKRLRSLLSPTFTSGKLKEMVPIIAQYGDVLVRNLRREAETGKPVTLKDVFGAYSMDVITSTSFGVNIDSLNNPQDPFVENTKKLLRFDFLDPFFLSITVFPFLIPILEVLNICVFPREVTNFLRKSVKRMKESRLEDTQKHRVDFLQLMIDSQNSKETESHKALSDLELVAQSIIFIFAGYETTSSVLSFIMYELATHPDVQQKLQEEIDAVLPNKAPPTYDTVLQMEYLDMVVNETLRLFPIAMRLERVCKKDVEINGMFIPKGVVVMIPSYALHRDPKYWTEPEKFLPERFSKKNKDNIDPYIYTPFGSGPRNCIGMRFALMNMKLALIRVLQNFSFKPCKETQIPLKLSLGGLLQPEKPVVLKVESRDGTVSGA
Sequence of 5-hydroxytryptamine receptor 2A (Homo sapiens) (P28223 whole entry): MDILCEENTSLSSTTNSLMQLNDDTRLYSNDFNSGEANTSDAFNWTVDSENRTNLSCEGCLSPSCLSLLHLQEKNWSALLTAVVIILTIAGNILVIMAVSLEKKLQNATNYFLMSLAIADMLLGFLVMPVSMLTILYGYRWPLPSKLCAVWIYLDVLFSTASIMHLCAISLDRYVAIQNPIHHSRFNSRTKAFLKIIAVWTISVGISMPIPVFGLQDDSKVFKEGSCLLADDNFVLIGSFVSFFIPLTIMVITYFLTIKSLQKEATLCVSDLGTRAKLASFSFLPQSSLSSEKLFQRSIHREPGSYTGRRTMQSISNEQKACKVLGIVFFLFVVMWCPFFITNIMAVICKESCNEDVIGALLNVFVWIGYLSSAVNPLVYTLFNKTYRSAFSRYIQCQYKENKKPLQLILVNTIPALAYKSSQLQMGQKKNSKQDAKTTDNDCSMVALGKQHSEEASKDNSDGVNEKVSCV
Sequence of Cytochrome P450 2D6 (P10635 whole entry): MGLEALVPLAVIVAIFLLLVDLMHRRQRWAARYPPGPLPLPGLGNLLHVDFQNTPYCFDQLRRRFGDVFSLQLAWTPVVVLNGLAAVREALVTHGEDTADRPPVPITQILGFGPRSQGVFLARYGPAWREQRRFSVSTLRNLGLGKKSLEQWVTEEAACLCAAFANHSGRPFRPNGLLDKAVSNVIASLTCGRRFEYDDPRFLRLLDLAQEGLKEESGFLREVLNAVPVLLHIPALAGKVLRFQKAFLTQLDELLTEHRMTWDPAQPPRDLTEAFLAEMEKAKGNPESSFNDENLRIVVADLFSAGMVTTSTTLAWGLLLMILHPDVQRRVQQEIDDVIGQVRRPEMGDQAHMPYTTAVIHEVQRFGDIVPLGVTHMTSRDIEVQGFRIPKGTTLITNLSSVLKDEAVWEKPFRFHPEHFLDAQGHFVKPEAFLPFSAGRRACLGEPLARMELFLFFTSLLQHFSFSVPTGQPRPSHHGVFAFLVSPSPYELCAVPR
Sequence of D(2) dopamine receptor (Homo sapiens) (P14416 whole entry): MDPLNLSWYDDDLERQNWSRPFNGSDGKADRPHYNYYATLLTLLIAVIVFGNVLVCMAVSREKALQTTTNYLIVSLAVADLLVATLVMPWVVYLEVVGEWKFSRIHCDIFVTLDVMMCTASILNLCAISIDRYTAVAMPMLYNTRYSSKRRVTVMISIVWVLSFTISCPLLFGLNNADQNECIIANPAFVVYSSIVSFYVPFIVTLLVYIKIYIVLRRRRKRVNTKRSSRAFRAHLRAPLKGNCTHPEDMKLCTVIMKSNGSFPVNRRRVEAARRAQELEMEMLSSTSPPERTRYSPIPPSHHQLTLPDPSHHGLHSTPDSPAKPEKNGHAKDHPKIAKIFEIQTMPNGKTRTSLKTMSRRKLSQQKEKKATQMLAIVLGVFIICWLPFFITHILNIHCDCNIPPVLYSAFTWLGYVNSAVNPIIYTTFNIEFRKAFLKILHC
Sequence of Cytochrome P450 2C9 (P11712 whole entry): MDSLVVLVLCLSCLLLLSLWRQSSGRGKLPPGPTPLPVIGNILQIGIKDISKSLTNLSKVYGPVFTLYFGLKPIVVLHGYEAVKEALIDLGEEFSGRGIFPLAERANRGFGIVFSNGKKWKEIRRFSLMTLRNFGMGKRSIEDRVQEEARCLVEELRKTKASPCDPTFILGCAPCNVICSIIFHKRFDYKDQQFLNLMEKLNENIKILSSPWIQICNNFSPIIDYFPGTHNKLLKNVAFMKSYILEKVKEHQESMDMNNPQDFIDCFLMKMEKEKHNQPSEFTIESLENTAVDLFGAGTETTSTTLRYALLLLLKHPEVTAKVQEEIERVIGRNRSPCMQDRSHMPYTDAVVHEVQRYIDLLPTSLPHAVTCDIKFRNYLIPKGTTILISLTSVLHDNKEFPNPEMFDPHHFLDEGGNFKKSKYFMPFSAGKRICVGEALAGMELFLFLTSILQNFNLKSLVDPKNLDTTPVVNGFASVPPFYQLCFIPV

SMILES: O=S(=O)(c1ccc(F)cc1)c1ccc2c3c(oc2c1)CNCC3
Ki [1]: 22 nM

SMILES: CC1(C(F)(F)F)NCCc2c1oc1cc(S(=O)(=O)c3cccc(F)c3)ccc21 (stereo unspecified)
pKa [2]: 5.7
Ki [1]: 139 nM

SMILES: O=S(=O)(c1cccc(F)c1)c1ccc2c3c(oc2c1)C1(CCCOC1)NCC3 (stereo in doubt; 2) [listing 1 of 2 here]
inhibition [3]: > 50%
inhibition [4]: > 50%
inhibition [5]: > 50%
inhibition [6]: > 50%
inhibition [7]: > 50%
inhibition [8]: > 50%
Activity (Rattus norvegicus [9]): Active

SMILES: O=S(=O)(c1cccc(F)c1)c1ccc2c3c(oc2c1)C1(CCCOC1)NCC3 (racemic)
IC50 [10]: 13600 nM
Ki [11]: 38.3 nM

SMILES: O=S(=O)(c1ccccc1)c1ccc2oc3c(c2c1)CCNC3
Ki [1]: 46 nM
Ki [11]: 156 nM

SMILES: O=S(=O)(c1cccc(F)c1)c1ccc2c3c(oc2c1)C1(CCCOC1)NCC3 (stereo in doubt; 3)
pKa [2]: 7.5
IC50 [10]: 9600 nM

SMILES: O=S(=O)(c1cccc(F)c1)c1ccc2c3c(oc2c1)C1(CCCOC1)NCC3 (stereo in doubt; 2) [listing 2 of 2 here]
clearance [13]: 32 mL/min/kg
bioavailability [14]: 36%
inhibition at 10 µM (L-type calcium channel): > 50%
IC50 (Cytochrome P450 2D6): > 30000 nM
half-life [15]: 30 min
Kp [16]: 2
half-life [17]: 84 min
IC50 [10]: 12000 nM
Vd [18]: 4 L/kg
IC50 (Cytochrome P450 3A4): > 30000 nM
IC50 (Cytochrome P450 2C19): > 30000 nM
IC50 [23]: 1500 nM
half-life [19]: 25 min
half-life [20]: > 40 min
AUC (Rattus norvegicus [21]): 974 ng·h/mL
Cmax [22]: 210 ng/mL
Drug uptake (Brain): 1660 nmol/g
IC50 (Cytochrome P450 2C9): 1900 nM
Ki [11]: 16.9 nM
IC50 (Cytochrome P450 1A2): > 30000 nM

SMILES: COCC1(C)NCCc2c1oc1cc(S(=O)(=O)c3cccc(F)c3)ccc21 (stereo unspecified)
pKa [2]: 7.5
Ki [1]: 18 nM
Ki [11]: 113 nM

Continued, in another order:

Ki [1]: 2.7 nM
Ki [11]: 9.8 nM
IC50 [12]: 8.5 nM
SMILES: O=S(=O)(c1ccccc1)c1ccc2c3c(oc2c1)CNCC3

clearance [13]: 82 mL/min/kg
bioavailability [14]: 15%
half-life [15]: > 40 min
Kp [16]: 7.7
half-life [17]: 54 min
Ki [1]: 2.9 nM
Vd [18]: 5.5 L/kg
half-life [19]: 16 min
half-life [20]: 32 min
AUC (Rattus norvegicus [21]): 149 ng·h/mL
Cmax [22]: 35 ng/mL
Drug uptake (Brain): 1620 nmol/g
Ki [11]: 19 nM
IC50 [12]: 11.7 nM
SMILES: CC1(C)NCCc2c1oc1cc(S(=O)(=O)c3cccc(F)c3)ccc21

Ki [1]: 17.5 nM
IC50 [12]: 68.6 nM
SMILES: COc1cccc(S(=O)(=O)c2ccc3c4c(oc3c2)C(C)(C)NCC4)c1

pKa [2]: 7.5
Ki [1]: 22.3 nM
Ki [11]: 132 nM
IC50 [12]: 32 nM
SMILES: O=S(=O)(c1cccc(F)c1)c1ccc2c3c(oc2c1)C1(CCOC1)NCC3 (racemic)

Ki [1]: 7.7 nM
Ki [11]: 41 nM
IC50 [12]: 34 nM
SMILES: CC1(C)NCCc2c1oc1cc(S(=O)(=O)c3ccccc3)ccc21

clearance [13]: 17 mL/min/kg
bioavailability [14]: 6%
half-life [15]: 19 min
pKa [2]: 7.4
Kp [16]: 3.3
half-life [17]: 54 min
Ki [1]: 2.1 nM
Vd [18]: 1.4 L/kg
half-life [19]: 25 min
half-life [20]: > 40 min
AUC (Rattus norvegicus [21]): 368 ng·h/mL
Cmax [22]: 84 ng/mL
Drug uptake (Brain): 979 nmol/g
Ki [11]: 14 nM
IC50 [12]: 6.8 nM
SMILES: O=S(=O)(c1cccc(F)c1)c1ccc2c3c(oc2c1)C1(CCOCC1)NCC3
IC50 [10]: > 30000 nM

Ki [1]: 1.6 nM
half-life [19]: < 5 min
half-life [20]: 10.3 min
Ki [11]: 6.9 nM
IC50 [12]: 3.6 nM
SMILES: O=S(=O)(c1cccc(F)c1)c1ccc2c3c(oc2c1)CNCC3

pKa [2]: 6.2
Ki [11]: 183 nM
SMILES: CC1(C(F)F)NCCc2c1oc1cc(S(=O)(=O)c3cccc(F)c3)ccc21 (stereo unspecified)

Ki [1]: 5.6 nM
Ki [11]: 34 nM
IC50 [12]: 21 nM
SMILES: COc1cccc(S(=O)(=O)c2ccc3c4c(oc3c2)CNCC4)c1
